Assays:
[1] = target: T1, Prostaglandin G/H synthase 2 (Mus musculus) (UniProt Q05769); experiment: Inhibition of COX2-mediated PGE2 production in LPS-induced mouse RAW264.7 cells at 10 uM after 24 hrs by ELISA; type: cell-based
T1 sequence (whole entry): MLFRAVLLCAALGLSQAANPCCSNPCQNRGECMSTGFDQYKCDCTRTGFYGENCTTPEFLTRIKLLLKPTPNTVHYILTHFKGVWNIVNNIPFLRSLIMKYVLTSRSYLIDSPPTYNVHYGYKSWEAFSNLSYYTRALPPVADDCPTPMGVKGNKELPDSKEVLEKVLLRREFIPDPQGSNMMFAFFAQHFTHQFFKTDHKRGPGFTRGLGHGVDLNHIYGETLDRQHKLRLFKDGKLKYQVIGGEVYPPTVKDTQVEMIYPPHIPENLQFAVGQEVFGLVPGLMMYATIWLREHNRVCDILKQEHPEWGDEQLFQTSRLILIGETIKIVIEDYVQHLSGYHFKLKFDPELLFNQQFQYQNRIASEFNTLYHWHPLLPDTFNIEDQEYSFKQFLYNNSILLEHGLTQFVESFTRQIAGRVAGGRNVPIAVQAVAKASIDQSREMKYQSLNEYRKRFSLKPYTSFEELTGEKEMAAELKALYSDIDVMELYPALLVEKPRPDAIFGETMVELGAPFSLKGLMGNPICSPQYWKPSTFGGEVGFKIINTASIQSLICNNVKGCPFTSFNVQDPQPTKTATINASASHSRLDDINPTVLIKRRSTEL
In short: (§1)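 RAW 264.7 cells in DMEM with 10% FBS and 1% antibiotics at 37 °C, 5% CO₂, plated at 2 × 10⁵ cells/well and pre-incubated 2 h. Compound and LPS were then added together for 24 h. Medium readouts: for NO, nitrite by Griess reagent at OD 550 nm; for PGE₂, commercial ELISA.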

[2] = target: T2, Nitric oxide synthase, inducible (Mus musculus) (UniProt P29477); experiment: Inhibition of iNOS-mediated NO production in LPS-induced mouse RAW264.7 cells at 10 uM after 24 hrs by griess method; type: cell-based; in short: as §1
T2 sequence (whole entry): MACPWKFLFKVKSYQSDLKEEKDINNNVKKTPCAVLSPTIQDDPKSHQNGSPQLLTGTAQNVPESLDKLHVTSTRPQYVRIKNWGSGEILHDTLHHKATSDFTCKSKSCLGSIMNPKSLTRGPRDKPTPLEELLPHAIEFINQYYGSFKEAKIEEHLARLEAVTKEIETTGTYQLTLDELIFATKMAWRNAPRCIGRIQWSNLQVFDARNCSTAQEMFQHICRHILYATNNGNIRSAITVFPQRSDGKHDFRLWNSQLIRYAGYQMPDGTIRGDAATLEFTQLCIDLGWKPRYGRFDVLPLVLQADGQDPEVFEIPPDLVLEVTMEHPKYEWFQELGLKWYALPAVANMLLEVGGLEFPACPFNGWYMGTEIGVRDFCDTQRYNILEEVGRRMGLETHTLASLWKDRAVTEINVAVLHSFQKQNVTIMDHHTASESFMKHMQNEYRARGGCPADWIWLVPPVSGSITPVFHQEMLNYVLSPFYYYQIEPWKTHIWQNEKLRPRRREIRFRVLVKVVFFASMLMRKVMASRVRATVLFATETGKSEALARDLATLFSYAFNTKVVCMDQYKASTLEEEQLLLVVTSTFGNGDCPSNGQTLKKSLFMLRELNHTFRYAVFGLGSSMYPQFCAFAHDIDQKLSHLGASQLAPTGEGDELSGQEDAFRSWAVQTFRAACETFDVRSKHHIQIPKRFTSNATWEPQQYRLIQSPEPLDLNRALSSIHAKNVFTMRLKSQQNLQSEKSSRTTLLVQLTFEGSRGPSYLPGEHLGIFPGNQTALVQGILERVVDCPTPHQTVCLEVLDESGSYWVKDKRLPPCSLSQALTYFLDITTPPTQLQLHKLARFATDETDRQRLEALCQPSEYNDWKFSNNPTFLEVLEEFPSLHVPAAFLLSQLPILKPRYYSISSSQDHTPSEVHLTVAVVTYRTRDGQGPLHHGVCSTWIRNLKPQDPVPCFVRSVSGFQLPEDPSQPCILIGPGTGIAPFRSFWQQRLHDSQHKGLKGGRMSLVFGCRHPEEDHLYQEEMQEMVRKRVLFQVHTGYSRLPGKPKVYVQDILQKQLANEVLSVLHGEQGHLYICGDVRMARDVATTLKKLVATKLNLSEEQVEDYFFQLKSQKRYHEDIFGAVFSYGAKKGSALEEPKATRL

[3] = Cytotoxicity against mouse RAW264.7 cells assessed as reduction in cell viability at 10 uM after 24 hrs by MTT assay

inhibition [1] [%] | inhibition [2] [%] | Compound | reduction in viability at 24 h, 10 µM [3] [%]
26.7 | 8.3 | O=c1cc(-c2ccccc2)oc2c(-c3ccoc3)c(O)cc(O)c12 | < 10
48.1 | 16.7 | O=c1cc(-c2ccccc2)oc2c(-c3cccnc3)c(O)cc(O)c12 | < 10
74 | 8.9 | O=c1cc(-c2ccccc2)oc2cc(O)cc(O)c12 | –
31.4 | 7.6 | O=c1cc(-c2ccccc2)oc2c(-c3ccsc3)c(O)cc(O)c12 | < 10
92.4 | 29.1 | O=c1cc(-c2ccccc2)oc2c(-c3ccncc3)c(O)cc(O)c12 | < 10
44.3 | 3.7 | Cc1c(O)cc(O)c2c(=O)cc(-c3ccccc3)oc12 | < 10
